Compound activity from PubChem.
PfGluPho inh – PfG6PD (Plasmodium falciparum) enzyme inhibition; PfGluPho enzyme, NADPH resazurin-diaphorase fluorescence; inhibition, % at 20 µM; 350,000 tested, 0.78% active; AID 504690;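 active means inhibition reaching at least a set limit at 20 µM in the primary screen, cut at about 59% in these data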
G6PDH CS – inhibits Leuconostoc G6PDH, flagging false hits in G6PDH-based assays. 200,000 tested, 0.12% active. AID 1020. inhibition, % at 5 µM. Purified L. mesenteroides G6PDH, diaphorase/resazurin coupled fluorescence, 45 min
Lmaj promast – inhibitors of Leishmania major promastigote growth. Leishmania major promastigotes, resazurin fluorescence viability. inhibition, % at 10 µM. 200,000 tested, 9% active. AID 1063;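 further: promastigotes grown with compound for 44 hours at 28 °C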
Diaph inh CS – inhibits diaphorase or chemically oxidizes, flagging diaphorase assay artifacts; diaphorase resazurin-to-resorufin fluorescence, NADH, 16 min; bacterial (C. kluyveri) enzyme, not human; inhibition, % at 20 µM; 190,000 tested, 0.69% active; AID 1217;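 active means primary screen inhibition at 20 µM above a set limit, cut at about 50% in these data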
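Assay system: diaphorase enzyme from Clostridium kluyveri; Input: enzyme working solution with 0.14 U/mL diaphorase; Timing: 16 min at room temperature; Technique: resorufin fluorescence, excitation 544 nm, emission 590 nm; Benchmarks: positive control minus NADH, DMSO neutral control.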
Redox H2O2 prof – compounds producing H2O2 with reducing agent – biochemical, NIH compound library profiling, artefact control for MLSCN library redox annotation, primary screen; 200,000 tested, 0.03% active; activation, % at 10 µM; DTT-dependent redox cycling H2O2, phenol red/HRP absorbance; 100% = 100 µM peroxide control, 0% = buffer; AID 878;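 active means activation of at least 50% relative to the plate's high and low controls in the primary single-dose screen; inactive means activation below 50%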;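 further: compound incubated with DTT at 0.8 mM final as the reducing agent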
Diaphorase act – diaphorase activation or chemical reduction counter-screen; Diaphorase/resazurin coupled assay, resorufin fluorescence, 16 min; hits give high values; 1 = vehicle wells, 0 = NADH-free wells; activation factor at 20 µM; 190,000 tested, 0.005% active; AID 1229;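 active means diaphorase activity raised at least twofold by the compound at 20 µM; inactive means activation factor below 2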
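Measured by – red resorufin fluorescence at 544/590 nm excitation/emission · Test system – Clostridium kluyveri diaphorase, purified enzyme · Incubation – reaction time 16 min, room temperature · Buffer or medium – 50 mM HEPES pH 7.4 with 4.542 mM MgCl2, 0.005% Tween 20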
Hits are given with their value. The full list was thinned out, with hits kept by preference. Unless noted, no stated cut-off is given here; in the data, active means inhibition above about 50%; inactive means the rest.

For O=C(N/N=C/c1cn(-c2ccccc2)nc1-c1cc2ccccc2o1)c1cccnc1 the results were PfGluPho inh inactive, G6PDH CS inactive, Lmaj promast 96.8, Diaph inh CS inactive, Redox H2O2 prof inactive and Diaphorase act inactive.
`Cc1cccc(NC(=O)c2ccc([N+](=O)[O-])s2)c1C` gave PfGluPho inh inactive, G6PDH CS inactive, Lmaj promast 100, Diaph inh CS inactive, Redox H2O2 prof inactive and Diaphorase act inactive.
COc1ccc(CN2CCN(C3CCC3)CC2CCO)c(F)c1 (stereo not drawn) was read as PfGluPho inh inactive.
`COc1cc(C)c(S(=O)(=O)NC2CC(C)(C)NC(C)(C)C2)cc1C` gave PfGluPho inh inactive, G6PDH CS inactive, Lmaj promast inactive, Diaph inh CS inactive, Redox H2O2 prof inactive and Diaphorase act inactive.
CCN(C(=O)CSc1nncn1-c1ccccc1)c1c(N)n(Cc2ccccc2)c(=O)[nH]c1=O was read as PfGluPho inh inactive, G6PDH CS inactive, Lmaj promast inactive, Diaph inh CS inactive, Redox H2O2 prof inactive and Diaphorase act inactive.
`Cc1ccc(C(CC(=O)c2ccco2)SCCO)cc1` (stereo not drawn) gave PfGluPho inh inactive, G6PDH CS inactive, Lmaj promast inactive, Diaph inh CS inactive, Redox H2O2 prof inactive and Diaphorase act inactive.
For CC(C)C1C(C#N)=C(N)Oc2n[nH]c(-c3cccs3)c21 (stereo not drawn) the results were PfGluPho inh inactive, G6PDH CS inactive, Lmaj promast inactive, Diaph inh CS inactive, Redox H2O2 prof inactive and Diaphorase act inactive.
For CN1CCN(CCCNC(=O)c2ccc3c(c2)N(Cc2ccccc2)CCS3)CC1 the results were PfGluPho inh inactive, G6PDH CS inactive, Lmaj promast 80, Diaph inh CS inactive, Redox H2O2 prof inactive and Diaphorase act inactive.
Screening O=C1NC(=S)N/C1=C/c1cccnc1 returned PfGluPho inh inactive.
For O=C(NC(=S)N1CCN(c2ccc(Cl)cc2[N+](=O)[O-])CC1)c1cccs1 the results were PfGluPho inh inactive, G6PDH CS inactive, Lmaj promast 75, Diaph inh CS inactive, Redox H2O2 prof inactive and Diaphorase act inactive.
Screening COC(=O)c1c(NC(=O)c2cccc([N+](=O)[O-])c2)sc(C(N)=O)c1C returned PfGluPho inh inactive, G6PDH CS inactive, Lmaj promast inactive, Diaph inh CS 72, Redox H2O2 prof inactive and Diaphorase act inactive.
`CC(=O)CSc1nc2ccccc2o1` gave PfGluPho inh inactive, G6PDH CS inactive, Lmaj promast inactive, Diaph inh CS inactive, Redox H2O2 prof inactive and Diaphorase act inactive.
COc1ccc(C2CC(c3cccs3)=NN2c2nc(-c3ccccc3)cs2)cc1OC (stereo not drawn) was read as PfGluPho inh inactive, G6PDH CS inactive, Lmaj promast inactive, Diaph inh CS inactive, Redox H2O2 prof inactive and Diaphorase act inactive.
For Cc1csc(NC(=O)c2nc3nc(C)cc(C)n3n2)n1 the results were PfGluPho inh inactive, G6PDH CS inactive, Lmaj promast 77, Diaph inh CS inactive, Redox H2O2 prof inactive and Diaphorase act inactive.
Screening COc1cccc(C(=O)OCC(=O)Nc2ccc(N3CCOCC3)cc2)c1 returned PfGluPho inh inactive.
CCOC(=O)c1cc(-c2ccccc2)sc1NC(=O)COC(=O)c1ccc(Cl)c(S(N)(=O)=O)c1 was read as PfGluPho inh inactive, G6PDH CS inactive, Lmaj promast 91, Diaph inh CS inactive, Redox H2O2 prof inactive and Diaphorase act inactive.
`O=CN/C=C/c1cc(O)ccc1O` gave PfGluPho inh inactive.
Screening COc1ccc(/C=C/C(=O)OCC(=O)NCc2ccco2)c(OC)c1 returned PfGluPho inh inactive, G6PDH CS inactive, Lmaj promast inactive, Diaph inh CS inactive, Redox H2O2 prof inactive and Diaphorase act inactive.
